Results from ChEMBL document CHEMBL1121685, “Development of new mitomycin C and porfiromycin analogues” (J Med Chem, 1981).

Key:
[1] = Therapeutic ratio is expressed as ratio of optimal dose and minimum effective dose; format: ADME; settings: mouse; read-out: TR
Method in brief: (§1)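 10⁶ P-388 ascites cells implanted ip in CDF₁ female mice. Six mice per dose, 10 saline-injected controls, and a concurrent mitomycin C reference group. %T/C = median survival time of treated/control × 100. MED is the lowest dose giving %T/C > 125. Therapeutic ratio = optimal dose/MED.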

Mus musculus [2] = assay: Minimum effective dose that show activity against P-388 murine leukemia cells in CDF1 female mice, after intraperitoneal administration (optimal dose is 6.4 mg/kg); format: functional; settings: P388, ip, read-out: MED; method in brief: as §1
Mus musculus [3] = assay: Antitumor activity against P-388 murine leukemia cells in CDF1 female mice after intraperitoneal administration at the specified optimal dose of 6.4 mg/kg; format: functional
Mus musculus [4] = assay: Minimum effective dose that show activity against P-388 murine leukemia cells in CDF1 female mice, after intraperitoneal administration (optimal dose is 3.2 mg/kg); format: functional; settings: P388, ip, read-out: MED; method in brief: as §1
Mus musculus [5] = assay: Antitumor activity against P-388 murine leukemia cells in CDF1 female mice after intraperitoneal administration at the specified optimal dose of 3.2 mg/kg; format: functional
Mus musculus [6] = assay: Antitumor activity against P-388 murine leukemia cells in CDF1 female mice after intraperitoneal administration at the specified optimal dose of 25.6 mg/kg; format: functional
Mus musculus [7] = assay: Minimum effective dose that show activity against P-388 murine leukemia cells in CDF1 female mice, after intraperitoneal administration (optimal dose is 25.6 mg/kg); format: functional; settings: P388, ip, read-out: MED; method in brief: as §1
Mus musculus [8] = assay: Antitumor activity against P-388 murine leukemia cells in CDF1 female mice after intraperitoneal administration at the specified optimal dose of 12.8 mg/kg; format: functional
Mus musculus [9] = assay: Minimum effective dose that show activity against P-388 murine leukemia cells in CDF1 female mice, after intraperitoneal administration (optimal dose is 12.8 mg/kg); format: functional; settings: P388, ip, read-out: MED; method in brief: as §1
Mus musculus [10] = species: Mus musculus; assay: Degree of leukopenia produced by compound is assessed form Percent change in white cells on days 5; format: functional
Method in brief: (§2)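 BDG₁ male mice received a single ip dose on day 0. The dose series topped out at the LD₅₀ level, or at twice the optimal dose for some agents. Total white blood cell count was taken on days 3, 5 and 7 and expressed as % change from untreated controls. Significance was set at p ≤ 0.05 or p ≤ 0.01.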

Mus musculus [11] = species: Mus musculus; assay: Half-wave potential produced by the compound at their optimal dose; format: functional; set-up: unit not given here
Mus musculus [12] = assay: Effect of compound on total white blood cell count in BDG1 male mice, after intraperitoneal administration at a dose of 6.4 mg/kg on day 5; format: functional
Method in brief: (§3)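 Single ip dose given on day 0 to BDG₁ male mice. Total white blood cell count measured on days 3, 5 and 7, expressed as % change from control. Highest dose was at the LD₅₀, or at twice the optimal dose where so footnoted. Significance reported at p ≤ 0.05 and p ≤ 0.01. D marks death of one or more mice.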

Mus musculus [13] = assay: Effect of compound on total white blood cell count in BDG1 male mice, after intraperitoneal administration at a dose of 12.8 mg/kg on day 5; format: functional; method in brief: as §2
Mus musculus [14] = assay: Effect of compound on total white blood cell count in BDG1 male mice, after intraperitoneal administration at a dose of 6.4 mg/kg on day 3; format: functional; method in brief: as §3
Mus musculus [15] = assay: Effect of compound on total white blood cell count in BDG1 male mice, after intraperitoneal administration at a dose of 12.8 mg/kg on day 3; format: functional; method in brief: as §2
Mus musculus [16] = assay: Effect of compound on total white blood cell count in BDG1 male mice, after intraperitoneal administration at a dose 6.4 mg/kg on day 7; format: functional; method in brief: as §2
Mus musculus [17] = assay: Effect of compound on total white blood cell count in BDG1 male mice, after intraperitoneal administration at a dose of 25.6 mg/kg on day 3 (highest dose was twice the optimal dose); format: functional
Mus musculus [18] = assay: Effect of compound on total white blood cell count in BDG1 male mice, after intraperitoneal administration at a dose of 25.3 mg/kg on day 3; format: functional
Method in brief: (§4)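 Single ip dose given on day 0 to BDG1 male mice over a descending dose series. Total white blood cell count is expressed as % change from untreated control on days 3, 5 and 7. Significance is flagged at p ≤ 0.05 and p ≤ 0.01.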

Mus musculus [19] = assay: Effect of compound on total white blood cell count in BDG1 male mice, after intraperitoneal administration at a dose of 45 mg/kg on day 5; format: functional; method in brief: as §3
Mus musculus [20] = assay: Effect of compound on total white blood cell count in BDG1 male mice, after intraperitoneal administration at a dose of 45 mg/kg on day 3; format: functional; method in brief: as §3
Mus musculus [21] = assay: Number of cured survivors, 45 days after administration of compound at a dose of 24 mg/kg/day in mice; format: functional
Mus musculus [22] = assay: Effect of compound on total white blood cell count in BDG1 male mice, after intraperitoneal administration at a dose of 25.3 mg/kg on day 7; format: functional; method in brief: as §4
Mus musculus [23] = assay: Effect of compound on total white blood cell count in BDG1 male mice, after intraperitoneal administration at a dose of 25.3 mg/kg on day 5; format: functional; method in brief: as §4
Mus musculus [24] = assay: Effect of compound on total white blood cell count in BDG1 male mice, after intraperitoneal administration at a dose of 33.8 mg/kg on day 7; format: functional; method in brief: as §4
Mus musculus [25] = assay: Effect of compound on total white blood cell count in BDG1 male mice, after intraperitoneal administration at a dose of 33.8 mg/kg on day 3; format: functional; method in brief: as §4
Mus musculus [26] = assay: Activity of compound dose of 6 mg/kg/day against Murine B-16 Melanocarcinoma in mice; format: functional
Mus musculus [27] = assay: Number of tumored survivors, 45 days after administration of compound at a dose of 12 mg/kg/day in mice; format: functional
Mus musculus [28] = assay: Activity of compound dose of 12 mg/kg/day against Murine B-16 Melanocarcinoma in mice; format: functional
Mus musculus [29] = assay: Number of tumored survivors, 45 days after administration of compound at a dose of 24 mg/kg/day in mice; format: functional
Mus musculus [30] = assay: Effect of compound on total white blood cell count in BDG1 male mice, after intraperitoneal administration at a dose of 45 mg/kg on day 7; format: functional; method in brief: as §3
Mus musculus [31] = assay: Activity of compound dose of 3 mg/kg/day against Murine B-16 Melanocarcinoma in mice; format: functional
Mus musculus [32] = assay: Number of cured survivors, 45 days after administration of compound at a dose of 12 mg/kg/day in mice; format: functional
Mus musculus [33] = assay: Activity of compound dose of 1.5 mg/kg/day against Murine B-16 Melanocarcinoma in mice; format: functional
Mus musculus [34] = assay: Effect of compound on total white blood cell count in BDG1 male mice, after intraperitoneal administration at a dose of 33.8 mg/kg on day 5; format: functional; method in brief: as §4
Mus musculus [35] = assay: Activity of compound dose of 24 mg/kg/day against Murine B-16 Melanocarcinoma in mice; format: functional
Mus musculus [36] = assay: Effect of compound on total white blood cell count in BDG1 male mice, after intraperitoneal administration at a dose of 90.5 mg/kg on day 3; format: functional
Mus musculus [37] = assay: Effect of compound on total white blood cell count in BDG1 male mice, after intraperitoneal administration at a dose of 67.9 mg/kg on day 3; format: functional; method in brief: as §3
Mus musculus [38] = assay: Effect of compound on total white blood cell count in BDG1 male mice, after intraperitoneal administration at a dose of 90.5 mg/kg on day 5; format: functional

SMILES	selectivity ratio [1]	T/C (Mus musculus [6]) [%]	minimal effective dose (Mus musculus [7]) [mg/kg]	T/C (Mus musculus [8]) [%]	minimal effective dose (Mus musculus [9]) [mg/kg]	also measured
COC12[C@@H]3N[C@@H]3CN1C1=C(C(=O)C(NCC(N)=O)=C(C)C1=O)[C@@H]2COC(N)=O (stereo not given in full)	16	–	–	–	–	minimal effective dose (Mus musculus [2]): 0.4 mg/kg; T/C (Mus musculus [3]): 217%
COC1=C(C)C(=O)C2=C(C1=O)[C@H](COC(N)=O)C1(OC)[C@H]3[C@@H](CN21)N3C (stereo not given in full)	8	–	–	–	–	minimal effective dose (Mus musculus [4]): 0.4 mg/kg; T/C (Mus musculus [5]): 180%
C=C(Cl)CNC1=C(C)C(=O)C2=C(C1=O)[C@H](COC(N)=O)C1(OC)[C@@H]3N[C@@H]3CN21 (stereo not given in full)	8	178	3.2	–	–	–
C#CCN(C)C1=C(C)C(=O)C2=C(C1=O)[C@H](COC(N)=O)C1(OC)[C@@H]3N[C@@H]3CN21 (stereo not given in full)	16	–	–	210	0.8	–
COC12[C@@H]3N[C@@H]3CN1C1=C(C(=O)C(NCc3cccnc3)=C(C)C1=O)[C@@H]2COC(N)=O (stereo not given in full)	4	–	–	167	3.2	–
COC12[C@@H]3N[C@@H]3CN1C1=C(C(=O)C(NCCc3ccccc3)=C(C)C1=O)[C@@H]2COC(N)=O (stereo not given in full)	–	194	1.6	–	–	–
C#CC(C)(C)NC1=C(C)C(=O)C2=C(C1=O)[C@H](COC(N)=O)C1(OC)[C@@H]3N[C@@H]3CN21 (stereo not given in full)	16	178	1.6	–	–	–
COC12[C@@H](COC(N)=O)c3c(O)c(N=C4C=CC(=O)C=C4)c(C)c(O)c3N1C[C@@H]1[C@H]2N1C (stereo not given in full)	4	–	–	–	–	minimal effective dose (Mus musculus [2]): 1.6 mg/kg; T/C (Mus musculus [3]): 137%
COC12[C@@H]3N[C@@H]3CN1C1=C(C(=O)C(NCCCO)=C(C)C1=O)[C@@H]2COC(N)=O (stereo not given in full)	8	244	3.2	–	–	Change (Mus musculus [10]): -43%; E1/2 (Mus musculus [11]): -0.42
COC12[C@@H]3N[C@@H]3CN1C1=C(C(=O)C(NCc3ccc(S(N)(=O)=O)cc3)=C(C)C1=O)[C@@H]2COC(N)=O (stereo not given in full)	4	150	6.4	–	–	–
C=CCNC1=C(C)C(=O)C2=C(C1=O)[C@H](COC(N)=O)C1(OC)[C@H]3[C@@H](CN21)N3C (stereo not given in full)	4	–	–	189	3.2	–
COC(=O)CNC1=C(C)C(=O)C2=C(C1=O)[C@H](COC(N)=O)C1(OC)[C@@H]3N[C@@H]3CN21 (stereo not given in full)	32	–	–	300	–	Change (Mus musculus [12]): -55%; Change (Mus musculus [13]): -68%; Change (Mus musculus [14]): -39%; Change (Mus musculus [15]): -55%; Change (Mus musculus [16]): -21%; Change (Mus musculus [17]): -65%
COC12[C@@H]3N[C@@H]3CN1C1=C(C(=O)C(NCC3CCCO3)=C(C)C1=O)[C@@H]2COC(N)=O (stereo not given in full)	64	289	0.4	–	–	Change (Mus musculus [18]): -44%; Change (Mus musculus [19]): -72%; Change (Mus musculus [20]): -76%; Survivors (Mus musculus [21]): 4; Change (Mus musculus [22]): -19%; Change (Mus musculus [23]): -54%; Change (Mus musculus [24]): -13%; Change (Mus musculus [25]): -58%; T/C (Mus musculus [26]): 179%; Survivors (Mus musculus [27]): 1; Change (Mus musculus [10]): -54%; T/C (Mus musculus [28]): 240%; Survivors (Mus musculus [29]): 3; Change (Mus musculus [30]): -25%; T/C (Mus musculus [31]): 173%; Survivors (Mus musculus [32]): 1; E1/2 (Mus musculus [11]): -0.41; T/C (Mus musculus [33]): 146%; Change (Mus musculus [34]): -62%; T/C (Mus musculus [35]): 326%
COC12[C@@H](COC(N)=O)C3=C(C(=O)C(C)=C(NC4CC4)C3=O)N1C[C@@H]1[C@H]2N1C (stereo not given in full)	2	–	–	167	–	–
COC12[C@@H](COC(N)=O)C3=C(C(=O)C(C)=C(NCc4ccco4)C3=O)N1C[C@@H]1[C@H]2N1C (stereo not given in full)	16	261	1.6	–	–	–
COC12[C@@H](COC(N)=O)C3=C(C(=O)C(C)=C(NCCCO)C3=O)N1C[C@@H]1[C@H]2N1C (stereo not given in full)	16	239	1.6	–	–	Change (Mus musculus [36]): -78%; Change (Mus musculus [37]): -85%; Change (Mus musculus [38]): -72%
COC12[C@@H]3N[C@@H]3CN1C1=C(C(=O)C(NCc3ccccc3)=C(C)C1=O)[C@@H]2COC(N)=O (stereo not given in full)	8	–	–	188	1.6	–
COC12[C@@H]3N[C@@H]3CN1C1=C(C(=O)C(NCCCCl)=C(C)C1=O)[C@@H]2COC(N)=O (stereo not given in full)	2	–	–	140	6.4	–
CO[C@@]12[C@H](COC(N)=O)C3=C(C(=O)C(C)=C(N)C3=O)N1C[C@H]1[C@@H]2N1C (stereo not given in full) [PORFIROMYCIN]	16	–	–	225	0.8	–
